Source: paper PMC11191573 (ACS Omega, 2024)

Columns and labels:
Aβ1–42 [1] = molecular target: T1, Aβ1–42 (Homo sapiens, UniProt P05067); assay: Transmission electron microscopy of Aβ1–42 fibrils after ThT assay; format: biochemical; details: 100 μM constituent, 50 μM Aβ1–42, 3 h incubation
In short: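 After the 3 h, 37 °C ThT assay (50 μM Aβ1−42, 100 μM constituent), 10 μL was spotted on a copper grid. It was stained with 2% aqueous uranyl acetate, blotted, air-dried and imaged by TEM at 120 kV.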

TNF mRNA in THP-1 cells = assay: RT-qPCR of TNF in Aβ1–42-stimulated THP-1 cells; format: cell-based, human; details: 10 μM Aβ1–42, 24 h; ARA 0.1 μM, LPC 10 μM, LTN 0.1 μM, POA 10 μM, ZX 1 μM
[2] = tested on: IL 1B mRNA in THP-1 cells; assay: RT-qPCR of IL 1B in Aβ1–42-stimulated THP-1 cells; format: cell-based, human; details: 10 μM Aβ1–42, 24 h; ARA 0.1 μM, LPC 10 μM, LTN 0.1 μM, POA 10 μM, ZX 1 μM
Aβ1–42 [3] = molecular target: T1, Aβ1–42; assay: ThT assay of Aβ1–42 aggregation; format: biochemical; details: for Time course of RFU (curve shape) at lower concentrations: 25 and 50 μM constituent, data not shown; for Concentration dependence of activity in ThT assay: 25, 50, 100 μM
In short: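 Aβ1−42 was dissolved in 2 mM NaOH, lyophilized, then taken up in 20 mM phosphate buffer pH 7.4. Final concentrations were 50 μM Aβ1−42, 200 μM ThT and 100 μM constituent (25 and 50 μM for concentration dependence). Fluorescence (Ex 440/Em 484 nm) was read every 5 min for 3 h at 37 °C and blank-subtracted. Phenol red was the positive control and Aβ alone the negative. IC50 came from sigmoidal fitting. Mean ± SD, n = 3.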

Aβ1–42 fibrils = Aβ1–42 fibrils (Homo sapiens, UniProt P05067); assay: Aβ fibril destabilization assay; format: biochemical; details: 100 μM constituent, 50 μM Aβ1–42 fibrils, 37 °C, 5 h
In short: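 Aβ1−42 was pre-aggregated at 37 °C for 2 days, and fibril formation was confirmed by 1 h of stable ThT RFU. Constituent was then added (100 μM final; 50 μM Aβ1−42) and ThT fluorescence (Ex/Em 440/484 nm) was read for 5 h at 37 °C as in the aggregation assay. AUC was calculated. Mean ± SD, n = 3; Dunnett's test.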

THP-1 cells = assay: MTT assay; format: cell-based, human; details: 0, 0.1, 1 or 10 μM tested, 24 h
In short: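 THP-1 cells were plated at 5 × 10^4 cells/well and cultured 24 h at 37 °C. Medium containing 0, 0.1, 1 or 10 μM constituent was added for a further 24 h. Viability was measured with an MTT kit per the manufacturer's protocol and used to set nontoxic working concentrations.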

Aβ1–42 [4] = molecular target: T1, Aβ1–42; assay: FTIR spectroscopy of Aβ1–42 secondary structure; format: biochemical; details: after ThT assay, mixed with Aβ1–42
In short: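 Samples came from completed ThT assays (50 μM Aβ1−42 ± 100 μM constituent, 37 °C, 3 h). 15 μL was dried on a diamond ATR prism at 25 °C, repeated twice. ATR-FTIR spectra were taken over 1500–1700 cm−1 with 100 s integration. The area under the parallel β-sheet absorbance band was integrated. Mean ± SD, n = 3; Dunnett's test.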

Aβ1–42 [5] = molecular target: T1, Aβ1–42; details: previous paper; cited from earlier work
Aβ1–42 [6] = molecular target: T1, Aβ1–42; assay: PICUP oligomerization assay; format: biochemical; details: 50 μM constituent (final), 25 μM Aβ
Aβ = details: previously shown; cited from earlier work
Caco-2 cells = details: in vitro; cited from earlier work
[7] = tested on: TNF protein in THP-1 cell culture media; assay: ELISA of TNF in supernatant of Aβ1–42-stimulated THP-1 cells; format: cell-based, human; details: 10 μM Aβ1–42, 24 h; LTN 0.1 μM
In short: (§1)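 THP-1 cells were seeded at 5 × 10^5 cells/mL and differentiated to adherent macrophage-like cells (24 h). They were rested 24 h at 37 °C in RPMI-1640/10% FBS/1% P/S, then stimulated with 10 μM Aβ1−42 ± constituent for 24 h. Supernatant was assayed with human IL-1β or TNF-α sandwich ELISA kits, reading A450 and converting to pg/mL. Mean ± SE, n = 3; Tukey's test.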

[8] = monkeys, after feeding; cited from earlier work
[9] = tested on: IL 1B protein in THP-1 cell culture media; assay: ELISA of IL 1B in supernatant of Aβ1–42-stimulated THP-1 cells; format: cell-based, human; details: 10 μM Aβ1–42, 24 h; LTN 0.1 μM
In short: as §1

T1 sequence (P05067 672-713): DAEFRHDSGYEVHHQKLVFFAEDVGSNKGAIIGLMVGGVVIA
Sequence of Aβ1–42 fibrils (P05067 672-713): as above

Molecule	Inhibition of Aβ1–42 aggregation observed by TEM (Aβ1–42 [1])	TNF mRNA induced by Aβ1–42 (TNF mRNA in THP-1 cells)	IL 1B mRNA induced by Aβ1–42 [2]	Time course of RFU (curve shape) at lower concentrations (Aβ1–42 [3])	RFU of ThT during incubation with preformed Aβ1–42 fibrils (Aβ1–42 fibrils)	Optimal (nontoxic) concentration determined by MTT assay (THP-1 cells)	AUC of absorbances in the range of 1615–1645 cm^–1 (parallel β-sheet) (Aβ1–42 [4])	Effect on Aβ1–42 aggregation (Aβ1–42 [5])	Morphology of Aβ fibrils by TEM (Aβ1–42 [1])	Concentration dependence of activity in ThT assay (Aβ1–42 [3])	Inhibition of Aβ1–42 oligomerization (PICUP) (Aβ1–42 [6])	Inhibition of Aβ aggregation (Aβ)	Intestinal absorption of LTN in the presence of LPC (Caco-2 cells)	IC50 (Aβ1–42 [3])	Protein concentration of TNF in the supernatant [7]	Concentration of LTN in the brains [8]	Protein concentration of IL 1B in the supernatant [9]	RFU at start of ThT assay (Aβ1–42 [3]; 100 μM ARA, 50 μM Aβ1–42)
L-α-lysophosphatidylcholine [LPC]	inhibited Aβ1–42 aggregation	not suppressed	not suppressed	did not improve	remained unchanged	10 µM	particular decrease	facilitates Aβ1–42 aggregation	–	–	–	–	–	–	–	–	–	–
CCCCCC/C=C\CCCCCCCC(=O)O [POA, palmitoleic acid]	inhibited Aβ1–42 aggregation	not suppressed	not suppressed	–	decreased	10 µM	–	–	amorphous	no concentration dependence	inhibited oligomerization	–	–	–	–	–	–	–
CC1=C[C@H](O)CC(C)(C)[C@H]1/C=C/C(C)=C/C=C/C(C)=C/C=C/C=C(C)/C=C/C=C(C)/C=C/C1=C(C)C[C@@H](O)CC1(C)C [LTN, lutein]	inhibited the Aβ1–42 aggregation the most	suppressed	suppressed	sigmoidal curve	remained unchanged	0.1 µM	particular decrease	–	–	concentration-dependent	did not inhibit oligomerization	inhibit Aβ aggregation	increases	74 µM	no difference was observed	increases	suppressed	–
CCCCC/C=C\C/C=C\C/C=C\C/C=C\CCCC(=O)O [ARA, arachidonic acid]	inhibited Aβ1–42 aggregation	not suppressed	not suppressed	did not improve	remained unchanged	0.1 µM	decrease	–	–	–	did not inhibit oligomerization	–	–	37.4 µM	–	–	–	approximately 25 RFU
CC1=C(/C=C/C(C)=C/C=C/C(C)=C/C=C/C=C(C)/C=C/C=C(C)/C=C/C2=C(C)C[C@@H](O)CC2(C)C)C(C)(C)C[C@H](O)C1 [ZX, zeaxanthin]	inhibited Aβ1–42 aggregation	not suppressed	not suppressed	–	remained unchanged	1 µM	decrease	–	–	–	inhibited oligomerization	inhibit Aβ aggregation	–	–	–	–	–	–
